# Data reported in publication PMC9619409 (Journal of Medicinal Chemistry, 2022).
# “Also recorded” adds a separate entry of the source.
# Experiments:
# [1] = type: in vitro ADME; details: human blood plasma + PA14 culture supernatant, 37 °C, up to 3 h
# In short: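 PA14 grown overnight in LB at 37 °C, 180 rpm. Culture centrifuged and supernatant 0.22 μm-filtered, then mixed 1:9 with pooled LiHep human plasma. Test compound (1 mM stock, PBS pH 7.4/20% DMSO) diluted 1:20 into matrix on ice and incubated at 37 °C, 500 rpm. Samples taken at 0, 30, 60, 120 and 180 min, quenched with ice-cold MeCN containing diphenhydramine internal standard, centrifuged, then analysed by HPLC-MS.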
# [2] = type: in vitro ADME; details: human blood plasma spiked with fresh growth medium, within 3 h
# [3] = test system: P. aeruginosa PA14; assay: Antibiotic susceptibility; type: cell-based, Pseudomonas aeruginosa
# In short: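 PA14 from LB agar (37 °C overnight) dispersed in MHB II to OD600 0.08–0.13, diluted 1:100 (final 5 × 10⁵ cfu/mL). Serial dilutions in PBS/20% DMSO (1 mM–1.9 μM before dilution) diluted ~1:20 into matrix at −3 h (sealed, 37 °C) or −10 min (room temperature).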
# [4] = Microsomal stability assay, mouse; type: in vitro ADME; details: mouse liver microsomes
# In short: (§1)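 Mouse or human liver microsomes thawed slowly on ice, then combined with test compound (from a 100 μM solution; final level not given) and 100 mM phosphate buffer. Pre-incubated 5 min at 37 °C in a water bath. Intrinsic clearance reported as μL/min/mg protein.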
# [5] = Microsomal stability assay, human; type: in vitro ADME; details: human liver microsomes
# In short: as §1
# [6] = test system: A549 cells; assay: Cell accumulation assay; type: cell-based, human; details: for compound 2 found in cells after lysis (intracellular cleavage of prodrug): A549 cells treated with prodrug
# [7] = test system: A549 cells; details: cytotoxicity versus antimicrobial activity
# [8] = Cleavage/stability in P. aeruginosa PA14 culture filtrate without plasma; type: in vitro ADME, Pseudomonas aeruginosa; details: up to 24 h
# [9] = Matrix 3: 10% P. aeruginosa culture supernatant in PBS, pre-incubation < 10 min
compound,measurement,setting,value
"CC(C)C[C@H](NC(=O)CNC(=O)[C@H](C)NC(=O)c1ccc(S[C@@H]2O[C@H](CO)[C@H](O)[C@H](O)[C@H]2O)cc1)C(=O)N[C@@H](C)C(=O)NC[C@@H]1CCN(c2cc3c(cc2F)c(=O)c(C(=O)O)cn3C2CC2)C1 [Compound 48, LecA-Targeted Aminomethylpyrrolidine-FQ-Prodrug]",release of native antibiotic cargo,[1],efficiently released
same,release of antibiotic cargo (stability control),[2],no significant release of the antibiotic cargo was observed
"CC(C)C[C@H](NC(=O)CNC(=O)[C@H](C)NC(=O)c1ccc(S(=O)(=O)NC[C@H]2O[C@@H](C)[C@@H](O)[C@@H](O)[C@@H]2O)cc1)C(=O)N[C@@H](C)C(=O)N1CCN(c2cc3c(cc2F)c(=O)c(C(=O)O)cn3C2CC2)CC1 [Compound 25, LecB-Targeted Ciprofloxacin-Prodrug]",release of native antibiotic cargo,[1],not fully metabolized to release their native antibiotic cargo; also recorded: not completely processed to release free ciprofloxacin
same,release of antibiotic cargo (stability control),[2],no significant release of the antibiotic cargo was observed
"CC(C)C[C@H](NC(=O)CNC(=O)[C@H](C)NC(=O)c1ccc(S[C@@H]2O[C@H](CO)[C@H](O)[C@H](O)[C@H]2O)cc1)C(=O)N[C@@H](C)C(=O)N[C@H]1CCN(c2cc3c(cc2F)c(=O)c(C(=O)O)cn3C2CC2)C1 [Compound 36, LecA-Targeted Aminopyrrolidine-fluoroquinolone Prodrug]",MIC,"[3]; Matrix 3: 10% P. aeruginosa culture supernatant in PBS, pre-incubation 3 h",0.195 to 3.13 µM
same,MIC,[3]; [9],0.78 to 3.13 µM
same,release of native antibiotic cargo,[1],efficiently released
same,release of antibiotic cargo (stability control),[2],no significant release of the antibiotic cargo was observed
same,"half-life at 1 h, 100 µM",[4],1.67 h
same,"microsomal CLint at 1 h, 100 µM",[4],14 µL/min/mg
same,"half-life at 1 h, 100 µM",[5],1.55 h
same,"microsomal CLint at 1 h, 1 µM",[5],15 µL/min/mg
same,fold decreased ability to permeate into human cells versus 2,[6]; A549 cells,up to 100 fold
same,compound 2 found in cells after lysis (intracellular cleavage of prodrug),[6],not detected
same,intracellular concentration,"[6]; A549 cells, 10 μg/mL, after 15, 30, and 60 min",55 to 130 ng/mL
same,selectivity index,[7],greater than 20
Leu-Ala-Ciprofloxacin Conjugate [Compound 19],release of antibiotic cargo from dipeptide conjugate,[8],only slowly released their antibiotic cargo
"CC(C)C[C@H](NC(=O)CNC(=O)[C@H](C)NC(=O)c1ccc(S(=O)(=O)NC[C@H]2O[C@@H](C)[C@@H](O)[C@@H](O)[C@@H]2O)cc1)C(=O)N[C@@H](C)C(=O)NC[C@@H]1CCN(c2cc3c(cc2F)c(=O)c(C(=O)O)cn3C2CC2)C1 [Compound 49, LecB-Targeted Aminomethylpyrrolidine-FQ-Prodrug]",MIC,[3]; [9],3.13 to 6.25 µM
same,release of native antibiotic cargo,[1],efficiently released
same,release of antibiotic cargo (stability control),[2],no significant release of the antibiotic cargo was observed
"CC(C)C[C@H](N)C(=O)N[C@@H](C)C(=O)N[C@H]1CCN(c2cc3c(cc2F)c(=O)c(C(=O)O)cn3C2CC2)C1 [Compound 35, 7-((S)-3-((S)-2-((S)-2-Amino-4-methylpentanamido)propanamido)pyrrolidin-1-yl)-1-cyclopropyl-6-fluoro-4-oxo-1,4-dihydroquinoline-3-carboxylic Acid]",release of antibiotic cargo from dipeptide conjugate,[8],only slowly released their antibiotic cargo
"O=C(O)c1cn(C2CC2)c2cc(N3CCNCC3)c(F)cc2c1=O [Compound 1, Ciprofloxacin, reference compound]",MIC,"[3]; Pseudomonas aeruginosa, PA14, Matrix 1: PBS, pre-incubation 3 h",0.125 to 0.25 µM
"CC(C)C[C@H](NC(=O)CNC(=O)[C@H](C)NC(=O)c1ccc(S(=O)(=O)NC[C@H]2O[C@@H](C)[C@@H](O)[C@@H](O)[C@@H]2O)cc1)C(=O)N[C@@H](C)C(=O)N[C@H]1CCN(c2cc3c(cc2F)c(=O)c(C(=O)O)cn3C2CC2)C1 [Compound 37, LecB-Targeted Aminopyrrolidine-FQ-Prodrug]",release of native antibiotic cargo,[1],efficiently released
same,release of antibiotic cargo (stability control),[2],no significant release of the antibiotic cargo was observed
same,"half-life at 1 h, 100 µM",[4],3.6 h
same,"microsomal CLint at 1 h, 1 µM",[4],6.4 µL/min/mg
same,"half-life at 1 h, 100 µM",[5],2.97 h
same,"microsomal CLint at 1 h, 100 µM",[5],7.8 µL/min/mg
same,fold decreased ability to permeate into human cells versus 2,[6]; A549 cells,up to 100 fold
same,compound 2 found in cells after lysis (intracellular cleavage of prodrug),[6],not detected
"CC(C)C[C@H](NC(=O)CNC(=O)[C@H](C)NC(=O)c1ccc(S[C@@H]2O[C@H](CO)[C@H](O)[C@H](O)[C@H]2O)cc1)C(=O)N[C@@H](C)C(=O)N1CCN(c2cc3c(cc2F)c(=O)c(C(=O)O)cn3C2CC2)CC1 [Compound 24, LecA-targeted ciprofloxacin-prodrug]",release of native antibiotic cargo,[1],not fully metabolized to release their native antibiotic cargo; also recorded: not completely processed to release free ciprofloxacin
same,release of antibiotic cargo (stability control),[2],no significant release of the antibiotic cargo was observed
